Measured values pooled from the literature.
Protocols differ between the studies behind these lines.
Target: Glycogen synthase kinase-3 alpha (GSK3A, Homo sapiens, UniProt P49840)

| Compound | observed | mode | technique | concentration | endpoint | result |
| --- | --- | --- | --- | --- | --- | --- |
| O=c1[nH]c2ccccc2n1C1CCN(Cc2ccc(-c3[nH]c4cc5ncnc5cc4nc3-c3ccccc3)cc2)CC1 | cell-free assay |  |  | 0.5 µM | remaining signal | 100% |
| Nc1ncc(-c2nc(N3CCOCC3)nc(N3CCOCC3)n2)c(C(F)F)n1 | binding |  | competition with immobilised ligand | 10 µM | remaining binding | 91% |
| Cn1cncc1[C@@](O)(COc1ccc(C#N)cc1-c1ccc(OC(F)(F)F)cc1)c1ccc(C#N)cc1 | cell-free assay |  | competition with immobilised ligand | 1 µM | remaining binding | 100% |
| C#Cc1n[nH]c2c(-c3cn([C@@H](C)c4ccccc4)c(=O)[nH]c3=O)cc(F)cc12 | enzyme activity | inhibitor |  | 0.1 µM | inhibition | -1.9% |
| Cn1cc(-c2cccc(N3CCc4c(sc5c4CC(C)(C)C5)C3=O)c2CO)cc(Nc2ccncn2)c1=O | enzyme activity | inhibitor |  | 1 µM | inhibition | 4% |
| C#Cc1n[nH]c2c(-c3cn([C@@H](C)c4ccccn4)c(=O)[nH]c3=O)cc(F)cc12 | enzyme activity | inhibitor |  | 0.1 µM | inhibition | -0.2% |
| COc1ncccc1-c1cnn2ccc(N3CCN(C(=O)OC(C)C)CC3)nc12 | binding |  | competition with immobilised ligand | 1 µM | remaining binding | 100% |
| Cc1nn(C)cc1-c1nc2c(N3CCN(Cc4ccc(Cl)cc4)CC3)c(Cl)cnc2[nH]1 | binding |  | competition with immobilised ligand | 1 µM | remaining binding | 100% |
| Cn1cc(-c2cc(F)cc(N3CCn4c(cc5c4CCCC5)C3=O)c2CO)cc(Nc2ccc(N3CCN(C4COC4)CC3)cn2)c1=O | enzyme activity | inhibitor |  | 0.1 µM | inhibition | 19% |
